# pKi: −log10 of the molar value.
# Experiments:
# [1] = biological target: Sodium channel protein type 2 subunit alpha (Rattus norvegicus) (UniProt P04775); assay: Dissociation constant for binding to inactivated state of rat brain NaIIa (rNav1.2) -B2 cell line stably expressed in HEK293 Cells
# Rattus norvegicus [2] = species: Rattus norvegicus; assay: Inhibition of native TTX-R sodium currents in acutely dissociated rat dorsal root ganglion (DRG); assay type: functional
# Outline: (§1)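 Acutely dissociated neurons from newborn Sprague Dawley rat pups were plated on poly-D-lysine and recorded for up to two weeks. The HEK-293 fractional-response protocol was used, but with a 1-s depolarizing prepulse and a 5-ms hyperpolarizing gap. Fractional responses were collected at three or more concentrations per drug. Ki came from a logistic fit of the partial concentration–inhibition curves.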
# [3] = biological target: Sodium channel protein type 2 subunit alpha, Nav1.2 (Rattus norvegicus) (UniProt P04775); assay: Dissociation constant for binding to resting state of rat brain NaIIa (rNav1.2) -B2 cell line stably expressed in HEK293 Cells
# Rattus norvegicus [4] = species: Rattus norvegicus; assay: Inhibition of native TTX-S sodium currents in acutely dissociated rat dorsal root ganglion (DRG); assay type: functional
# Outline: as §1
# [5] = Ratio between Kr to Ki; assay type: functional
Compound,Ratio [5],pKi [1],Inhibition activity (Rattus norvegicus [2]),kR [3],Inhibition activity (Rattus norvegicus [4])
NC(=O)c1ccnc(-c2ccc(Oc3ccc(F)cc3)cc2)c1,,5.58,,,
NC(=O)N/N=C/c1ccc(Oc2ccc(F)cc2)cc1,100,6.46,0.26 µM,34 µM,0.25 µM
NC(=O)c1cccnc1-c1ccc(Oc2ccc(F)cc2)cc1,5,4.87,,63.7 µM,
NC(=O)c1ccc(-c2ccc(Oc3ccc(F)cc3)cc2)nc1,,5.43,,,
O=C(NCCN1CCCCC1)c1cncc(-c2ccc(Oc3ccc(F)cc3)cc2)c1,68,6.82,,10.5 µM,
NC(=O)N1c2ccccc2C=Cc2ccccc21 [CARBAMAZEPINE],,,111 µM,,28 µM
Nc1nnc(-c2cccc(Cl)c2Cl)c(N)n1 [LAMOTRIGINE],,,103 µM,,38.4 µM

# The next lines start with results.
Ratio [5],Compound,pKi [1],Inhibition activity (Rattus norvegicus [2]),kR [3],Inhibition activity (Rattus norvegicus [4])
180,O=C(NCCN1CCCCC1)c1ccc(-c2ccc(Oc3ccc(F)cc3)cc2)nc1,6.23,1.56 µM,107 µM,1 µM
122,Cc1cc(N(C)C)cc(-c2ccc(Oc3ccc(F)cc3)cc2)n1,6.41,0.34 µM,47.1 µM,0.53 µM
94,NC(=O)c1cc(N2CCOCC2)cc(-c2ccc(Oc3ccc(F)cc3)cc2)n1,6.92,0.1 µM,11.6 µM,0.06 µM
90,COc1cc(C(=O)NCCN(C)C)nc(-c2ccc(Oc3ccc(F)cc3)cc2)c1,6.60,1.56 µM,23 µM,0.18 µM
154,O=C(NCCN1CCCCC1)c1cccc(-c2ccc(Oc3ccc(F)cc3)cc2)n1,7.70,0.06 µM,4.3 µM,
24,COc1cc(C(N)=O)nc(-c2ccc(Oc3ccc(F)cc3)cc2)c1,6.44,,87.7 µM,
362,Cc1cc(OCCN2CCCCC2)cc(-c2ccc(Oc3ccc(F)cc3)cc2)n1,6.77,0.08 µM,63.4 µM,0.14 µM
252,NC(=O)c1cccc(-c2ccc(Oc3ccc(F)cc3)cc2)n1,7.05,0.27 µM,24.2 µM,0.1 µM
